From ChEMBL document CHEMBL3994613, “Diaryltriazenes as antibacterial agents against methicillin resistant Staphylococcus aureus (MRSA) and Mycobacterium smegmatis” (Eur J Med Chem, 2017)
Values after ≈ are worked out from the molar mass of the structure shown.

Tests used:
[1] = tested on: Enterococcus faecalis; test: Antibacterial activity against vancomycin resistant Enterococcus faecalis 501 after 18 to 20 hrs by broth microdilution method; type: functional
Method in brief: (§1)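 EUCAST microdilution in BHI broth. Inoculum from 20–24 h colonies on 5% sheep blood BHI agar, final 3×10^4 CFU/mL, 18–20 h aerobic at 37 °C, plate reader, at least duplicate.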

[2] = tested on: Escherichia coli; test: Antibacterial activity against Escherichia coli DH10beta harboring pHuLUC3 after 18 to 20 hrs by microdilution method; type: functional
Method in brief: (§2)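 EUCAST broth microdilution in LB broth. Inoculum prepared by direct colony suspension from 20–24 h LB agar (E. coli DH10β) or 5% sheep blood BHI agar (MRSA USA300) growth. Final inoculum 2×10^4 CFU/mL, 18–20 h aerobic at 37 °C, growth read on a plate reader, at least duplicate.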

[3] = tested on: Escherichia coli; test: Antibacterial activity against N43 CGSC 5583 knock out Escherichia coli after 18 to 20 hrs by microdilution method; type: functional
Method in brief: (§3)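 Broth microdilution per EUCAST in LB broth. Inoculum from 20–24 h colonies by CLSI direct colony suspension (LB agar for E. coli), final 2×10^4 CFU/mL. Read after 18–20 h aerobic incubation at 37 °C on plate reader, at least one duplicate.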

[4] = Solubility of the compound in water; type: physicochemical; conditions: buffer
[5] = Stability of the compound in organic solvent; type: physicochemical
[6] = tested on: Mycolicibacterium smegmatis; test: Bactericidal activity against Mycobacterium smegmatis MC2 155 after 96 hrs by microdilution method; type: functional; conditions: str. MC2 155, 96 h
Method in brief: (§4)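 Microdilution in TSB broth. Inoculum from colonies grown 96 h on TSA, final 1×10^5 CFU/mL, aerobic 94–98 h at 37 °C, growth read on a plate reader, at least duplicate.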

[7] = tested on: Streptococcus pneumoniae; test: Antibacterial activity against Streptococcus pneumoniae R6 after 18 to 20 hrs by broth microdilution method; type: functional
Method in brief: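 Broth microdilution per EUCAST in BHI broth. Inoculum from colonies on BHI agar with 5% sheep blood, final 5×10^4 CFU/mL. Read after 18–20 h anaerobic incubation at 37 °C.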

[8] = Stability of the compound in water; type: physicochemical; conditions: buffer
[9] = tested on: Escherichia coli; test: Bactericidal activity against Escherichia coli DH10beta harboring pHuLUC3 after 18 to 20 hrs by microdilution method; type: functional; method in brief: as §2
[10] = tested on: Staphylococcus aureus; test: Antibacterial activity against methicillin-resistant Staphylococcus aureus USA300 after 18 to 20 hrs by microdilution method; type: functional; method in brief: as §2
[11] = tested on: Pseudomonas aeruginosa; test: Antibacterial activity against Pseudomonas aeruginosa ATCC 27853 after 18 to 20 hrs by broth microdilution method; type: functional
Method in brief: (§5)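 EUCAST broth microdilution in LB broth. Inoculum from 20–24 h LB agar colonies (CLSI direct colony suspension), final 3×10^4 CFU/mL. Aerobic incubation 18–20 h at 37 °C, plate-reader read-out, at least one duplicate.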

[12] = Stability of the compound in solid state; type: physicochemical
[13] = tested on: Streptococcus pneumoniae; test: Bactericidal activity against Streptococcus pneumoniae R6 after 18 to 20 hrs by broth microdilution method; type: functional
[14] = tested on: Pseudomonas aeruginosa; test: Antibacterial activity against Pseudomonas aeruginosa PA0001 after 18 to 20 hrs by broth microdilution method; type: functional; method in brief: as §5
[15] = tested on: Escherichia coli; test: Antibacterial activity against Escherichia coli D22 after 18 to 20 hrs by microdilution method; type: functional; method in brief: as §3
[16] = tested on: Klebsiella pneumoniae; test: Antibacterial activity against Klebsiella pneumoniae ATCC 13882 after 18 to 20 hrs by broth microdilution method; type: functional
Method in brief: (§6)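 Broth microdilution per EUCAST in TSB broth. Inoculum prepared by CLSI direct colony suspension from 20–24 h TSA colonies, final 3×10^4 CFU/mL. Aerobic incubation for 18–20 h at 37 °C, growth read on plate reader, at least one duplicate.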

[17] = tested on: Staphylococcus aureus; test: Antibacterial activity against methicillin-resistant Staphylococcus aureus 1653 after 18 to 20 hrs by broth microdilution method; type: functional
Method in brief: (§7)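 EUCAST broth microdilution in LB broth. Inoculum from 20–24 h colonies on 5% sheep blood BHI agar, final 3×10^4 CFU/mL, 18–20 h aerobic at 37 °C, plate reader, at least duplicate.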

[18] = tested on: Mycolicibacterium smegmatis; test: Antimycobacterial activity against Mycobacterium smegmatis MC2 155 after 94 to 98 hrs by microdilution method; type: functional; conditions: str. MC2 155; method in brief: as §4
[19] = tested on: Staphylococcus aureus; test: Bactericidal activity against methicillin-resistant Staphylococcus aureus USA300 after 18 to 20 hrs by microdilution method; type: functional; method in brief: as §2
[20] = tested on: Enterococcus faecalis; test: Bactericidal activity against vancomycin resistant Enterococcus faecalis 501 after 18 to 20 hrs by broth microdilution method; type: functional; method in brief: as §1
[21] = tested on: Saccharomyces cerevisiae; test: Antibacterial activity against Saccharomyces cerevisiae after 18 to 20 hrs by microdilution method
Method in brief: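 Microdilution in YEP broth against wild-type yeast grown on YEP agar. Final inoculum 1×10^5 CFU/mL. Read after 18–20 h aerobic incubation at 30 °C on plate reader, at least one duplicate.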

[22] = tested on: Escherichia coli; test: Bactericidal activity against Escherichia coli D22 after 18 to 20 hrs by microdilution method; type: functional
[23] = tested on: Acinetobacter baumannii; test: Antibacterial activity against Acinetobacter baumannii ATCC BAA-1605 after 18 to 20 hrs by broth microdilution method; type: functional; method in brief: as §6
[24] = tested on: Staphylococcus aureus; test: Bactericidal activity against methicillin-resistant Staphylococcus aureus 1653 after 18 to 20 hrs by broth microdilution method; type: functional; method in brief: as §7
[25] = tested on: Acinetobacter baumannii; test: Antibacterial activity against Acinetobacter baumannii ATCC 19606 after 18 to 20 hrs by broth microdilution method; type: functional; conditions: ATCC 19606 = CIP 70.34 = JCM 6841; method in brief: as §6
[26] = tested on: Klebsiella pneumoniae; test: Antibacterial activity against Klebsiella pneumoniae ATCC 700603 after 18 to 20 hrs by broth microdilution method; type: functional; method in brief: as §6
[27] = tested on: Staphylococcus aureus; test: Induction of membrane integrity impairment in Staphylococcus aureus USA300 assessed as cells with intact membrane at 8 ug/ml measured after 30 mins by Baclight assay relative to control; type: functional
Method in brief: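 LIVE/DEAD BacLight fluorescence assay. Live cells in 0.85% NaCl at OD600 0.2 were exposed to compound in DMSO for 30 min at 37 °C. Dye was then added and incubated 15 min in the dark at room temperature. Fluorescence read at ex 485 nm, em 530/630 nm. Intact membrane % came from a live/dead (isopropanol-killed) standard curve, at least triplicate, mean±SD.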

[28] = tested on: Bacillus subtilis; test: Antibacterial activity against Bacillus subtilis ATCC 6051 after 18 to 20 hrs by broth microdilution method; type: functional; method in brief: as §3
[29] = tested on: Bacillus subtilis; test: Bactericidal activity against Bacillus subtilis ATCC 6051 after 18 to 20 hrs by broth microdilution method; type: functional
[30] = Stability in PBS buffer at pH 7.4 NMR method; type: physicochemical
[31] = Stability in PBS buffer at pH 7.4 by TLC method; type: physicochemical
[32] = Stability in pH 7.4 DMSOd6/PBS buffer assessed as glutathione reactivity incubated for 24 hrs by 1H NMR spectroscopic method; type: physicochemical; conditions: pH 7.4, 24 h
Method in brief: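 Equimolar reduced glutathione and compound were incubated at room temperature in DMSO-d6/phosphate buffer pH 7.4 (1:1, v/v). The mixture was monitored by NMR.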

O=C(CCl)N(/N=N/c1ccc([N+](=O)[O-])cc1C(F)(F)F)c1ccc([N+](=O)[O-])cc1C(F)(F)F
MIC [1]: 1 µg/mL (≈ 2 µM)
MIC [2]: 128 µg/mL (≈ 256 µM)
MIC [3]: > 128 µg/mL
solubility [4]: Soluble
Stability [5]: Stable
MBC [6]: > 128 µg/mL
MIC [7]: 0.0312 µg/mL (≈ 0.0625 µM)
Stability [8]: Stable
MBC [9]: > 128 µg/mL
MIC [10]: 2 µg/mL (≈ 4 µM)
MIC [11]: > 128 µg/mL
Stability [12]: Stable
MBC [13]: 0.125 µg/mL (≈ 0.25 µM)
MIC [14]: > 128 µg/mL
MIC [15]: 0.5 µg/mL (≈ 1 µM)
MIC [16]: > 128 µg/mL
MIC [17]: 0.03 µg/mL (≈ 0.06 µM)
MIC [18]: 32 µg/mL (≈ 64 µM)
MBC [19]: 2 µg/mL (≈ 4 µM)
MBC [20]: > 128 µg/mL
MIC [21]: > 128 µg/mL
MBC [22]: 16 µg/mL (≈ 32 µM)
MIC [23]: > 128 µg/mL
MBC [24]: 0.5 µg/mL (≈ 1 µM)
MIC [25]: > 128 µg/mL
MIC [26]: > 128 µg/mL
Activity [27]: 100%
MIC [28]: 0.0312 µg/mL (≈ 0.0625 µM)
MBC [29]: 4 µg/mL (≈ 8 µM)

O=[N+]([O-])c1ccc(/N=N/[N-]c2ccc([N+](=O)[O-])cc2C(F)(F)F)c(C(F)(F)F)c1.[K+]
Stability [30]: Stable
solubility [4]: Soluble
Stability [5]: Stable
Stability [8]: Stable
Stability [31]: Stable
Stability [12]: Stable
Stability [32]: Stable

O=[N+]([O-])c1ccc(/N=N/Nc2ccc([N+](=O)[O-])cc2C(F)(F)F)c(C(F)(F)F)c1
Stability [30]: Stable
Stability [31]: Stable
